Measurements taken from the EternaBench riboswitch data.

Test system: MS2 coat protein
Test: apparent Kd, MS2 coat protein; higher = weaker binding; RNA-MaP array; FMN 200 µM where present
Method in brief: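 Binding was read on Illumina sequencing-chip clusters where stalled E. coli RNA polymerase had transcribed each design. A titration of SNAP-549-labelled MS2 coat protein began at 0.7 or 1.5 nM and doubled to 3 µM, once without ligand and once with constant ligand, in 100 mM Tris-HCl pH 7.5, 80 mM KCl, 4 mM MgCl2, BSA, DTT, yeast tRNA and Tween-20. The apparent Kd is the median of filtered per-cluster binding-curve fits, based on green signal normalised to red-channel RNA signal and control-cluster median Fmax.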

[1] = designed as: OFF switch for flavin mononucleotide, no ligand
[2] = ligand present: flavin mononucleotide, designed as: OFF switch for flavin mononucleotide
[3] = designed as: ON switch for flavin mononucleotide, no ligand
[4] = ligand present: flavin mononucleotide, designed as: ON switch for flavin mononucleotide

| Sequence | apparent Kd [1] | apparent Kd [2] | apparent Kd [3] | apparent Kd [4] |
| --- | --- | --- | --- | --- |
| GGUACUCAAAGAGUACCAAUACGAACAUGAGGAUCACCCAUGUAGGAUAUGCUACUCAAAGAGUAGCAGAAGGACAUGUGCAUA | 22.1 nM | 135 nM |  |  |
| CCAUCGUGUGUGAGGAUAUGCUGGUCCUUGGAUCAGCAGAAGGCACAUGAGGAUCACCCAUGUGAAUACGAUGG | 16.3 nM | 29.5 nM |  |  |
| GGGUAACAUGAGGAUCACCCAUGUGAGGAUAUUCUAGGGAUGGAAGCUCGGCCGGCCAGGAGAAGGUACUAAAG | 44 nM | 48 nM |  |  |
| CGUAACUGCAUAGGAUAUUGAUACAUGAGGAUCACCCAUGUUUUUCGGAUUUGUAAUAUACUAAGCAAGAAGGAUGGAGUUACG |  |  | 8.04 nM | 5.66 nM |
| UGGCCGAAGUUAGGAUAUUGGUUAGGGACGGACUAAGAAGGAGCACAUACAUGAGGAUCACCCAUGUUAGAAGGUUGUCCUCCA | 15.5 nM | 13.7 nM |  |  |
| AAUAACAGAGGAUAUACUAUUUUAUGUGUUUGUUAUUUUAAACAUGAGGAUCACCCAUGUAGAAGGCUGAAUAA | 24.3 nM | 22.1 nM |  |  |
| GACUACGAGGGAGGAUAUCCUCAUUAAAAUGGUGGAGAAGGCCCUCUACAUGAGGAUCACCCAUGUAUCGCUAUAGUCAGAAAU |  |  | 10.8 nM | 6.53 nM |
| GUGGACUACGUAGGAUAUGUAGGAUAUUCCUACAUGAGGAUCACCCAUGUUAGCAUGGAAGAAGGACAGAAGGACGUGGUCCAG |  |  | 1130 nM | 16 nM |
| UUGUUAUAUGUAGGAUAUGCAUAUUAUUAUUAUGCAGAAGGACAUGAGGAUCACCCAUGUAUAUUGUUGUUAUAUAUUAUAUAU | 24 nM | 28.4 nM |  |  |
| UCAUUGGUUGUGAGGAUAUCGGUGUGAUGGAUUGUCGAGAAGGCACAUGAGGAUCACCCAUGUUUGUUUGGGCU | 577 nM | 449 nM |  |  |
| UUACCCUCAGUAAGGAUAUCUUUAUCUGCUGAUUUAGAGAAGGUACAUGAGGAUCACCCAUGUGCGAUUGGGCA | 80.3 nM | 501 nM |  |  |
| AGCAUGUAAGGAUAUGCAAGUGGUACGGAUAGUACCAUAAAGCAGAAGGUACAUGAGGAUCACCCAUGUGCUCC | 36.3 nM | 66.7 nM |  |  |
| CGCUGUCACGCAGGAUAUGCAUUGGAUUACAAUGCAGAAGGGCGAUAACAUGAGGAUCACCCAUGUGUAGACAGUGAAGAAGAG |  |  | 145 nM | 27.2 nM |
| AGUACUACAGGAUAUACGAGGGAGGUCCACGUGACCCUUCUACAUGAGGAUCACCCAUGUAGAAGGGUAGUACA | 13.9 nM | 13.9 nM |  |  |
| UGUAUACAUGAGGAUCACCCAUGUAAGGAUAUGCUUUAUUAUUAUUAUUAUUAUUAUUGCAGAAGGUACAUUAU | 35.8 nM | 35.9 nM |  |  |
| GGUACCUUCACAGGAUAUGCUAUCCUUUGGGUAGCAGAAGGGUGAUAACAUGAGGAUCACCCAUGUGGUACCGGGCGUGAGCCC |  |  | 1180 nM | 109 nM |
| GCUUGUAGAGGAUAUACAAGGGCCUUAGCGGAAAACUCCGCACAUGAGGAUCACCCAUGUAGAAGGCUACCACC | 16.1 nM | 97.9 nM |  |  |
| ACAGAGGCUGACAUGAGGAUCACCCAUGUUAGAUUGUUAUGUCAGGAUAUUGUCUAGCAACUAGACAAGAAGGGACCCUCUGUG |  |  | 39.2 nM | 9.69 nM |
| AGCUGUGGCAGAGGAUAUACAAUCCUAAUCCAUUGCAAAUAGCGAUGGACAUGAGGAUCACCCAUGUAGAAGGCUGUCUCAGCA | 297 nM | 65.2 nM |  |  |
| AGCAGUACAGGAUAUACAUGAGGAUCACCCAUGUGAAAAUUAAGUGGCGUACCACAAAGUAGAAGGGUACUGCA | 32 nM | 117 nM |  |  |
| CUGGAUGUCGAGGAUAUGCACCGGCUCGCUGACGCAGAAGGCGACACAUGAGGAUCACCCAUGUCGGUUCGCGA | 18.6 nM | 42 nM |  |  |

| Sequence | apparent Kd [1] | apparent Kd [2] | apparent Kd [3] | apparent Kd [4] |
| --- | --- | --- | --- | --- |
| GGCCUACGAGGAUAUCGCUAGCGGGACAUGAGGAUCACCCAUGUGUCGGACCGCGUCAUGCGAGAAGGUGUAAUGA | 17.6 nM | 18.4 nM |  |  |
| GGUACUCAAAGAGUACCAAUACGAACAUGAGGAUCACCCAUGUAGGAUAUUCUACUCAAAGAGUAGCAGAAGGACAUGUGCCUA | 10.8 nM | 13.1 nM |  |  |
| UAGCAAACGACCUGUGUGUGACAUGAGGAUCACCCAUGUUAGAGAAGGCCGAUAGCGCCGCGUACGGAGGAUAUCUGACAGGGA | 24.1 nM | 30.3 nM |  |  |
| AGUGGGCUAGGAUAUCGAUGAACUCACAUGAGGAUCACCCAUGUGUCUUUGGUGGGCGCACGAGAAGGAGUAAGAU | 40.4 nM | 43.3 nM |  |  |
| ACGGCAAUCAGAGGAUAUGGUUACAUGAGGAUCACCCAUGUCAAGGGUCUAAUUAGGUAUAACUACCAGAAGGCUGAAGGCCUA | 56.1 nM | 94.8 nM |  |  |
| UGUUGUUCAGGAUAUGGUGUGUUCUACAUGAGGAUCACCCAUGUGGGUCCUGGUUUGGCGUCAGAAGGGAAUGUUG | 750 nM | 746 nM |  |  |
| CAUGUCCUCACAGGAUAUGCAAUGUAUUUCAUUGCAGAAGGGUGAACACAUGAGGAUCACCCAUGUGGACAUGAUAUAUUUAAU |  |  | 521 nM | 69.5 nM |
| UUCAGCUCGUGAGGAUAUACAUGUGCUGGAAACAGCACUAAUUAAAUCACAUGAGGAUCACCCAUGUAGAAGGCACGAGCUGAG | 16.2 nM | 25.8 nM |  |  |
| GGAGAACAUGAGGAUCACCCAUGUGGAUGGGCGCUAGGAUAUGCGGGAGGGUGAAGAGAAGCAGAAGGAGUGGAUA |  |  | 77.6 nM | 76.1 nM |
| CUGUAGAUAUCAGGAUAUCUAUUUCCUACAUGAGGAUCACCCAUGUAGGUGAUCACCCAAGUAAAGGAGAAGGGAUAUCUAUAG |  |  | 65 nM | 23.2 nM |
| AUCUCCUCUGUCAGGAUAUAUAAACUGUUGCAGUGGUAGAAGGGACAUGAGGAUCACCCAUGUAAUAUAAAUAA | 25.6 nM | 71.5 nM |  |  |
| GCACUUAAGUUAGGAUAUGGAUCGGAAAACGAUCCAGAAGGAAUAUGGGAACAUGAGGAUCACCCAUGUUCCACAGACAAGUGC |  |  | 47.5 nM | 24.4 nM |
| GUAAAGUGAGGAUAUGGUAAUUUAAUUAUUAAUUAAUUAAUCCAGAAGGCACAUGAGGAUCACCCAUGUAAAGG | 39.6 nM | 74.6 nM |  |  |
| CCGGACAUUCGGACAUGAGGAUCACCCAUGUAGGCGGAUUCACAGGAUAUAAGUUCGUCCGAGACUUAGAAGGGUGGCUUCCGA |  |  | 119 nM | 54.6 nM |
| AUCAGCUCGUCAGGAUAUACAUGAUAGAUCGAUUAAUUAAUUAAUUUAACAUGAGGAUCACCCAUGUAGAAGGGACGAGCUGAU | 68.5 nM | 67.4 nM |  |  |
| AAGCGAAAGCUAAAAUAUCUAUCAGAGGAUAUUUAUGAUACAUGAGGAUCACCCAUGUGGCGCUGGGAGAAGGCUGAUAGAUAA |  |  | 12.9 nM | 6.79 nM |
| GCUUGUAGAGGAUAUACAAGGGCCUUAGCGAAUAACACCGCACAUGAGGAUCACCCAUGUAGAAGGCUACCACC | 15.6 nM | 77.6 nM |  |  |
| AGUAAGAUGCAGAAGGUGUUAGCUAGAGCUACGACAUGAGGAUCACCCAUGUACAAAAGCCCGUACAAGGAUAUGCAUCUUACA |  |  | 4.46 nM | 4.21 nM |
| AAGACUAGAGGAUAUACAUGAGGAUCACCCAUGUAACUGUCAGAAAACUGACGGAGAUGUAGAAGGCUAGUCAA | 17.7 nM | 34.7 nM |  |  |
| UUAUACAUUCGAGGAUAUCGGAGAGAAAUCAUUCGAGAAGGCGAUUCAUGAUGUAUUAUCCUGGACAUGAGGAUCACCCAUGUA |  |  | 79.7 nM | 68.5 nM |
| GAUUACAAGUAAGGAUAUGUAUAUGAAACAUAUACAGAAGGUACAUGAGGAUCACCCAUGUUCUUGCAGCGCGAAUAUGUAAUC | 17.1 nM | 21.1 nM |  |  |
